CDK5 p35 inh: blocks human CDK5/p35 kinase activity | Recombinant CDK5/p35, ADP-Glo luminescence, 60 min | inhibition, % at 10 µM | 0.01% of 330,000 active | AID 488839;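 active = highest replicate inhibition of at least 50% and at least 75% of replicates reaching 50%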
Target sequence (Q00535 whole entry, looked up): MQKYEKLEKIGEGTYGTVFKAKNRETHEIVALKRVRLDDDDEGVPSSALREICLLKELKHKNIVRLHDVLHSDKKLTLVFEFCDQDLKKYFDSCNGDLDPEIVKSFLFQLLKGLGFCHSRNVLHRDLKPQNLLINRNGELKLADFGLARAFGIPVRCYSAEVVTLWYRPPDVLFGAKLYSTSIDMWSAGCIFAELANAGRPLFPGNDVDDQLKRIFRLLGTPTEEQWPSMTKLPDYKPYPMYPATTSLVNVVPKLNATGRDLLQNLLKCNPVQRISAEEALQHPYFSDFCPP
Target sequence (Q15078 whole entry, looked up): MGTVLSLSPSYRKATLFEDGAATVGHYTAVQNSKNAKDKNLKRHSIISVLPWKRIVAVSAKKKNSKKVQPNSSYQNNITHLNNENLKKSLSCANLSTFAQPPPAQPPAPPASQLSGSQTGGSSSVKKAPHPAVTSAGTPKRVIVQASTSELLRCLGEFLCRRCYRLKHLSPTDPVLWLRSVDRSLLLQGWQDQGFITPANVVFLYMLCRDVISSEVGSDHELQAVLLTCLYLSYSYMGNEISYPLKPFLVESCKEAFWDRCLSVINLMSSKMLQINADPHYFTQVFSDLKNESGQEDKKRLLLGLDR
CAL PDZ FP-1: blocks peptide binding to the human CAL PDZ domain; 0.92% of 300,000 active; AID 602252; inhibition, % at 24.9 µM; purified CAL PDZ, TMR-peptide fluorescence polarization, 1 h;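 active = mean inhibition of at least 30% with at least half of replicates also reaching 30%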
Vif inh: inhibitors of HIV Vif; HEK293T cells, Vif self-association by quenched fluorescence, imaging, 24 h; inhibition, % at 7.49 µM; 0.35% of 340,000 active; AID 602346; in the data active = inhibition above about 50%, passing the limit was not always enough
Glyco luc inh: N-linked glycosylation inhibition | D54 ERlucT glycosylation luciferase reporter, 24 h; percent of 100 nM tunicamycin response | reporter increase, % at 12.5 µM | 0.23% of 360,000 active;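 active = mean luciferase reporter signal, scaled so untreated is 0 and the glycosylation-blocking control 100, at or above a set limit in every replicate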;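 note: luciferase carries N-glycosylation sites so blocking glycosylation raises the light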
CAL PDZ FP-2: human CAL PDZ-peptide interaction inhibition; Q9HD26; purified CAL PDZ, TMR-peptide fluorescence polarization, 1 h; inhibition, % at 20 µM; 0.02% of 330,000 active; AID 504414;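 active = highest replicate inhibition of at least 40%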
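material = purified tagged CAL PDZ domain construct (CerCALP) | buffer or medium = sodium phosphate/NaCl buffer pH 7.4 with TCEP, IgG, Thesit | reagent = TMR-labelled reporter peptide T*-PRC34 bound in PDZ groove | incubation = 1 h room-temperature incubation prior to read | measured by = fluorescence polarization (mP) | evaluation = percent inhibition from loss of millipolarization | control set = unlabelled peptide and DMSO controls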
PvdQ inh: blocks Pseudomonas aeruginosa PvdQ acylase activity. inhibition, % at 10 µM. purified PvdQ acylase, fluorescence plate reader. 0.063% of 340,000 active. AID 488965; in the data active = inhibition above about 30%, passing the limit was not always enough
Hits are given with their value; 0 = inactive; - = no result shown. The list is not random: actives were taken first. Their share in the collection is about 1.4%.

SMILES	CDK5 p35 inh	CAL PDZ FP-1	Vif inh	Glyco luc inh	CAL PDZ FP-2	PvdQ inh
COC(=O)[C@H](CC(C)C)N1Cc2cc(OC)cc(OC)c2-c2ccccc2S1(=O)=O	0	51	0	0	0	0
Cc1cc(Br)ccc1NC(=O)CN1CCN(c2ccccn2)CC1	0	75	0	0	-	0
COc1cc2c(cc1OC)C(COc1ccc([N+](=O)[O-])cc1)NCC2 (stereo unspecified)	0	0	0	0	0	0
Cn1cc(CN2CCCC(C(=O)Nc3cccc(-c4cc5ccccc5[nH]4)c3)C2)cn1 (stereo unspecified)	0	0	0	0	0	0
CC(C)N1CCc2c(sc(NC(=O)c3ccc4ccccc4c3)c2C(N)=O)C1	0	0	0	0	0	0
C=CCN(c1ccc(F)cc1)S(=O)(=O)c1cc(C(=O)OCC(=O)N(C)C2CCS(=O)(=O)C2)ccc1Cl (stereo unspecified)	0	39.5	0	0	0	0
COc1cc(OC)cc(C(=O)NNC(=S)NC2CC2)c1	0	57.1	0	0	0	0
O=C(Nc1ccc(Cl)cc1)c1cc(S(=O)(=O)Nc2ccccn2)ccc1Cl	0	-	0	0	0	0
Cc1ccc(S(=O)(=O)N=Nc2c(O)[nH]c3ccccc23)cc1	0	31.7	0	0	0	0
CC(C)(C)c1ccc(C(=O)C2CCCN(C(=O)c3ccccn3)C2)cc1 (stereo unspecified)	0	0	0	0	0	0
O=C1c2cccc3c(N4CCCCC4)ccc(c23)C(=O)N1c1cccc(O)c1	0	0	185	0	0	0
CCOC(=O)C1(Cc2cccc(OC)c2)CCN(CCO)CC1	0	0	66	0	0	0
O=C(CCc1ccccc1F)N1CCN(c2ccc(C(F)(F)F)cn2)CC1	0	45	0	0	0	0
CCCCn1c(SCC(=O)Nc2ccc3c(c2)OCCO3)nnc1C(CC)N(C)C (stereo unspecified)	0	0	0	0	0	0
Cc1cn(S(=O)(=O)c2ccc(Cl)cc2)c(C)n1	0	78	0	0	0	0
CCOc1ccc2nc3cc(N=Nc4ccc(N)nc4N)ccc3c(N)c2c1	62	0	0	0	56	0
CC(C)NC(=O)N(C)C[C@@H]1OCc2cn(nn2)CCCC(=O)N([C@H](C)CO)C[C@H]1C	-	-	0	0	-	-
CCCCNC(=O)C1(C)CCCCN1C(=O)c1ccc2sccc2c1 (stereo unspecified)	-	-	0	0	-	-
CCOC(=O)C1(Cc2ccc(OC)cc2)CCN(C(=O)CCc2cnccn2)CC1	0	76	0	0	0	0
O=C(Nc1cccc([N+](=O)[O-])c1)c1cc(S(=O)(=O)Nc2ccccn2)ccc1Cl	0	44	0	0	0	0
C(=C\c1nnc(-c2cccs2)o1)/c1ccccc1	0	0	0	0	0	38.1
Cc1cc(NC(=O)CSc2nnc(-c3ccncc3)n2C)n(-c2ccccc2)n1	0	77	0	0	0	0
CC[C@]12c3[nH]c4ccc(Cl)cc4c3CCN1C(=O)[C@@H](CC(=O)NC/C=C(\C)CCC=C(C)C)C[C@@H]2C(=O)N1CCN(C(=O)C2CC2)CC1	0	0	-	0	0	0
NC1(C(=O)O)CSSC1	0	0	0	73	0	0
Cn1c(N)c(C(=O)COC(=O)c2cc(S(=O)(=O)N3CCOCC3)ccc2F)c(=O)n(C)c1=O	0	-	0	50	0	0
SMILES	CDK5 p35 inh	CAL PDZ FP-1	Vif inh	Glyco luc inh	CAL PDZ FP-2	PvdQ inh
COc1cc(OC)c(N(C)S(=O)(=O)c2cccc(C(=O)OCC(=O)N3CCOCC3)c2)cc1Cl	0	32	0	0	0	0
O=C1c2ccccc2[C@@H]2C[C@@H](O)[C@H](Nc3cccc4ccccc34)CCN12	0	0	83.0	0	0	0
Cc1ccc2c(c1)[C@H]1[C@H](CO2)[C@H](c2ccccc2)[C@]2(C)C(=O)Nc3ccc(Cl)cc3C(=O)N12	0	0	0	0	0	0
C[C@H]1CN([C@@H](C)CO)C(=O)CCCn2nncc2CO[C@@H]1CN(C)C(=O)c1ccc2ccn(C)c2c1	-	-	0	0	-	-
Cc1ccc(NC(=O)COC(=O)CN2CCCCCC2=O)cc1C	0	0	0	0	0	0
CCCCN(C(=O)c1ccc(NC2CC2)c([N+](=O)[O-])c1)c1c(N)n(CC(C)C)c(=O)[nH]c1=O	0	0	0	0	0	0
CC(=O)Nc1ccc(C=NNC(=O)CCCC(=O)NN=Cc2ccc(NC(C)=O)cc2)cc1	0	0	0	0	0	0
COC(=O)Nc1ccc2c(c1)N(C(=O)CCN(C)C)c1ccccc1CC2	0	-	0	0	0	0
O=C(NC1CCSC1)c1cccc(Cl)c1 (stereo unspecified)	0	-	0	0	0	80.7
Cc1ccc(C(=O)COC(=O)c2cc(=O)[nH]c3ccccc23)cc1C	0	0	66	0	0	0
CCN1/C(=C/c2sc(-c3ccccc3C)c[n+]2C)Sc2ccccc21	0	0	0	36	0	0
COc1ccc(-c2nnn(CC(=O)N(CCN3CCOCC3)C(C(=O)NC3CCCC3)c3ccco3)n2)cc1 (stereo unspecified)	0	52.7	0	0	0	0
Cc1ccc(Nc2ncnc(Cl)c2N)cc1	0	0	0	0	0	0
Cc1ccc(S(=O)(=O)c2cc3ccccc3nc2N)cc1	0	39.5	0	0	0	0
C[C@H](NC(=O)c1nc[nH]c1C(=O)N[C@@H](C)C(=O)OCc1ccccc1)C(=O)OCc1ccccc1	0	0	68	0	0	0
CCOC(=O)c1cc(C#N)c(N2CCN(C(=O)c3cccc(C(F)(F)F)c3)CC2)nc1C(F)(F)F	0	65	0	0	0	0
CN1CCc2c(sc(NC(=O)c3cc(Cl)sc3Cl)c2C(N)=O)C1	-	-	161	0	-	-
CCSc1nc2nccnc2c(=O)[nH]1	0	96.3	0	0	0	0
O=C(Nc1ccccc1)c1ccc(S(=O)(=O)NCc2ccco2)cc1	0	39	0	0	0	0
CCCCn1c(NC(=O)c2ccccc2)c(C#N)c2nc3ccccc3nc21	0	0	52	0	0	0
COc1ccc(C(=O)CSC#N)cc1OC	0	0	0	25.9	0	0
Cc1noc(C)c1NC(=O)Nc1ccc2c(c1)C(=O)N([C@H](C)CO)C[C@H](C)[C@H](CN(C)C)O2	0	0	0	0	0	0
COc1ccc(-c2nnn(CC(=O)N(CCN3CCOCC3)C(C(=O)NC3CCCCC3)c3ccco3)n2)cc1 (stereo unspecified)	0	0	0	0	0	0
Cc1onc(-c2ccccc2Cl)c1C(=O)OCC(=O)N1CCN(c2ccccc2)CC1	0	0	0	0	0	0
C#CCOCCOCCOCCNc1nc(N2CCN(C(=O)[C@H](CCCCN)n3cc([C@@H](N)CO)nn3)CC2)nc(N2CCN(C(=O)[C@H](CCCCN)n3cc([C@@H](N)CC(C)C)nn3)CC2)n1	0	0	0	0	0	0
CN(C)C(=O)CN1C(=O)C2CC=C(Cl)CC2C1=O (stereo unspecified)	0	32.0	0	0	0	0
Cc1ccc(S(=O)(=O)N[C@H](C(=O)OCC(=O)NC(=O)C2CCCCC2)C(C)C)cc1	0	154.5	0	0	0	0
O=C(COC(=O)c1ccc2c(c1)OCO2)NCc1ccc(Cl)cc1	0	61.0	0	0	-	0

Compound activity deposited in PubChem by Broad Institute.
